{"data": "Assay results from different studies", "effect on": "microbial growth"}
{"SMILES": "NC(=O)c1c(NC(=O)C2CC2)sc2c1CCCC2", "organism": "Staphylococcus aureus", "strain": "NCTC8325", "MIC": "> 30 µM"}
{"SMILES": "O=C(N[C@H](CO)[C@H](O)c1ccc([N+](=O)[O-])cc1)C(Cl)Cl", "organism": "Micrococcus flavus", "technique": "broth dilution", "MIC": "7 µg/mL"}
{"SMILES": "CC1=NN(CNc2ccc(Cl)cc2)C(=O)C1=NNn1c(-c2ccccc2)nc2ccccc2c1=O", "organism": "Micrococcus luteus", "technique": "broth dilution", "time": "24 h", "MIC": "103 µM"}
{"SMILES": "O=C(O)CN1C(=O)/C(=C/c2c3ccccc3c(-c3ccc(N(c4ccccc4)c4ccccc4)cc3)c3ccccc23)NC1=S", "organism": "Micrococcus luteus", "technique": "broth dilution", "strain": "ATCC10240", "MIC": "> 1000 µg/mL"}
{"SMILES": "Cc1ncc([N+](=O)[O-])n1CCO", "organism": "Lactobacillus acidophilus", "technique": "agar dilution", "time": "48 h", "MIC": "> 16 µg/mL"}
{"SMILES": "C/C=C(\\C)c1cc(OC(=O)c2c(O)c(C)c(O)c(Cl)c2/C(C)=C/C)c(C)c(O)c1C(=O)O", "organism": "Micrococcus luteus", "technique": "broth dilution", "strain": "ML01", "MIC": "32 µg/mL"}
{"SMILES": "O=C(O)CN1C(=O)/C(=C/c2ccc(-c3ccc(N(c4ccccc4)c4ccccc4)cc3)c3ccccc23)NC1=S", "organism": "Micrococcus luteus", "technique": "broth dilution", "strain": "ATCC10240", "MIC": "> 1000 µg/mL"}
{"SMILES": "O=c1[nH]c(NCc2ccc(Cl)c(Cl)c2)nc2ncn(CCCCCN3CCOCC3)c12", "organism": "Lactobacillus acidophilus", "technique": "agar dilution", "time": "48 h", "MIC": "2 µg/mL"}
{"SMILES": "O=C(O)CN1C(=O)/C(=C/c2c3ccccc3c(-c3ccc(N(c4ccccc4)c4ccccc4)cc3)c3ccccc23)SC1=S", "organism": "Micrococcus luteus", "technique": "broth dilution", "strain": "ATCC10240", "MIC": "125 µg/mL"}
{"SMILES": "CCn1cc(-c2ccnc3[nH]c(-c4cccc(CN(C)C)c4)cc23)c(-c2ccc(NC(=O)N(C)C)cc2)n1", "organism": "Staphylococcus aureus", "strain": "NCTC8325", "MIC": "> 30 µM"}
{"SMILES": "CC1=NN(CNc2ccc(O)cc2)C(=O)C1=NNn1c(-c2ccccc2)nc2ccccc2c1=O", "organism": "Micrococcus luteus", "technique": "broth dilution", "time": "24 h", "MIC": "53.5 µM"}
{"SMILES": "O=C(NOCC(O)CO)c1cc(Br)c(F)c(F)c1Nc1ccc(I)cc1F (centres unmarked)", "organism": "Staphylococcus aureus", "strain": "NCTC8325", "MIC": "> 30 µM"}
{"SMILES": "O=C(O)CN1C(=O)/C(=C/c2ccc(-c3ccc(N(c4ccccc4)c4ccccc4)cc3)cc2)NC1=S", "organism": "Micrococcus luteus", "technique": "broth dilution", "strain": "ATCC10240", "MIC": "1.95 µg/mL"}
{"SMILES": "Cc1cnc(Nc2ccc(N3CCN(C)CC3)cc2)nc1Nc1cccc(S(=O)(=O)NC(C)(C)C)c1", "organism": "Staphylococcus aureus", "strain": "NCTC8325", "MIC": "> 30 µM"}
{"SMILES": "O=C(O)c1cn(C2CC2)c2cc(N3CCNCC3)c(F)cc2c1=O", "organism": "Micrococcus luteus", "technique": "broth dilution", "strain": "ATCC10240", "MIC": "0.98 µg/mL"}
{"SMILES": "O=C(O)c1cn(C2CC2)c2cc(N3CCNCC3)c(F)cc2c1=O", "organism": "Micrococcus luteus", "technique": "broth dilution", "time": "24 h", "MIC": "0.57 µM"}
{"SMILES": "Cc1cccc(C)c1NC(=O)Nc1ccc(Cl)c(C(F)(F)F)c1", "organism": "Staphylococcus aureus", "strain": "NCTC8325", "time": "24 h", "MIC": "> 100 µM"}
